{"source": "ChEMBL document CHEMBL4680124", "about": "“2-Styryl-4-aminoquinazoline derivatives as potent DNA-cleavage, p53-activation and in vivo effective anticancer agents” (Eur J Med Chem, 2020)", "key": {"DU-145": {"tested_on": "DU-145", "test": "Cytotoxicity against human DU145 cells expressing mutant type p53 assessed as reduction in cell viability preincubated for 48 hrs and measured after 4 hrs by MTT assay", "assay_type": "functional, cell-based", "procedure,_shortened": "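MTT assay. Cells grown in DMEM (T24, MGC-803, A549, HL-7702), RPMI-1640 (DU145) or DMEM-F12 (PC-3), each with 10% FBS. Exposed to 1.25–20 µM in medium with 1% DMSO for 48 h, then MTT for 4 h. Formazan dissolved in DMSO and read at 570 nm. Five wells per concentration; means ± SD of independent repeats.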"}, "MGC-803 [1]": {"tested_on": "MGC-803", "test": "Antitumor activity against human MGC-803cells xenografted in BALB/C nude mouse assessed as tumor growth inhibition at 20 mg/kg, ip administered every 2 days and measured 3 times per week for 16 days", "assay_type": "functional", "settings": "MGC-803, ip, 384 h, time 16 day, read-out: TGI", "procedure,_shortened": "(§1)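 Male BALB/c nude mice, 6 weeks old, given 5×10^6 MGC-803 cells s.c. in the flank. When tumors reached about 80 mm3, mice were randomized (n = 6/group) and dosed i.p. every 2 days. Vehicle was 5% DMSO in saline. Drug solutions were 1.0 or 2.0 mg/mL (DMSO/saline). Tumor length and width plus body weight were measured three times weekly; volume = lw²/2. Mean ± SD.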"}, "Mus musculus": {"tested_on": "Mus musculus", "test": "Toxicity against BALB/c nude mouse xenografted with human MGC-803 cells assessed as body weight at 10 mg/kg, ip administered every 2 days and measured 3 times per week for 16 days", "assay_type": "organism-based", "settings": "in vivo, 384 h, time 16 day", "procedure,_shortened": "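Male BALB/c nude mice, 6 weeks old, received 5×10^6 MGC-803 cells subcutaneously in the flank. At about 80 mm3, mice were randomized (n = 6/group). They were dosed i.p. every 2 days with vehicle (5% DMSO in saline, v/v) or drug in DMSO/saline at 1.0 or 2.0 mg/mL. Body weight was recorded three times weekly; mean ± SD.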"}, "MGC-803 [2]": {"tested_on": "MGC-803", "test": "Cell cycle arrest in human MGC-803 cells assessed as accumulation at S phase at 0.125 uM after 48 hrs by propidium iodide staining-based flow cytometric analysis (reference value: 45.1 %)", "assay_type": "functional"}, "MGC-803 [3]": {"tested_on": "MGC-803", "test": "Induction of apoptosis in human MGC-803 cells assessed as activation of caspase 9 at 2.5 uM incubated for 24 hrs by flow cytometric analysis (reference value: 2.82%)", "assay_type": "functional"}, "MGC-803 [4]": {"tested_on": "MGC-803", "test": "Antitumor activity against human MGC-803 cells xenografted in BALB/C nude mouse assessed as tumor growth inhibition at 10 mg/kg, ip administered every 2 days and measured 3 times per week", "assay_type": "functional, organism-based", "settings": "time 2.0 day", "procedure,_shortened": "as §1"}, "MGC-803 [5]": {"tested_on": "MGC-803", "test": "Induction of apoptosis in human MGC-803 cells assessed as nuclear fragmentation incubated at 0.5 to 2.5 uM for 24 hrs by Hoechst 33258 staining based analysis", "assay_type": "functional, cell-based", "settings": "dose 0.5-2.5 µM", "procedure,_shortened": "(§2)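 Cells in six-well plates were treated for the indicated time, then fixed 10 min in 4% paraformaldehyde and washed twice in PBS. Nuclei were stained 5 min with Hoechst 33258, washed twice in PBS and examined by fluorescence microscopy.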"}, "MGC-803 [6]": {"tested_on": "MGC-803", "test": "Induction of apoptosis in human MGC-803 cells assessed as viable cells at 0.5 uM measured after 24 hrs by Annexin-V/propidium iodide staining-based flow cytometric analysis (Rvb =92.2 %)", "settings": "MGC-803, 24 h"}, "MGC-803 [7]": {"tested_on": "MGC-803", "test": "Induction of apoptosis in human MGC-803 cells assessed as increase in Bak expression at 0.5 to 2.5 uM measured after 24 hrs by Western blot analysis", "settings": "dose 0.5-2.5 µM"}, "MGC-803 [8]": {"tested_on": "MGC-803", "test": "Induction of apoptosis in human MGC-803 cells assessed as increase in Bim expression at 0.5 to 2.5 uM measured after 24 hrs by Western blot analysis", "assay_type": "functional, cell-based", "settings": "dose 0.5-2.5 µM", "procedure,_shortened": "(§3)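 MGC-803 cells (2×10^6) cultured overnight, then exposed 24 h to 0.5, 1.0 or 2.5 μM, or 5.0 μM for the reference agent. Lysates were resolved by SDS-PAGE, transferred to PVDF and probed with primary antibodies. Detection used AP-linked anti-rabbit IgG and ECL. β-actin served as loading control.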"}, "L02": {"tested_on": "L02", "test": "Cytotoxicity against human HL-7702 cells expressing wild type p53 assessed as reduction in cell viability preincubated for 48 hrs and measured after 4 hrs by MTT assay", "assay_type": "functional, cell-based"}, "MGC-803 [9]": {"tested_on": "MGC-803", "test": "Induction of apoptosis in human MGC-803 cells assessed as increase in Bax expression at 0.5 to 2.5 uM measured after 24 hrs by Western blot analysis", "assay_type": "functional, cell-based", "settings": "dose 0.5-2.5 µM", "procedure,_shortened": "(§4)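 MGC-803 cells (2×10^6) plated overnight, then treated for 24 h at 0.5, 1.0 or 2.5 µM (test agent) or 5.0 µM (comparator). Whole-cell lysates separated by SDS-PAGE, transferred to PVDF and probed with primary antibodies. AP-linked anti-rabbit IgG, ECL detection, β-actin loading control. Representative of three experiments.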"}, "MGC-803 [10]": {"tested_on": "MGC-803", "test": "Induction of apoptosis in human MGC-803 cells assessed as early apoptotic cells at 2.5 uM measured after 24 hrs by Annexin-V/propidium iodide staining-based flow cytometric analysis (Rvb =0.84%)"}, "MGC-803 [11]": {"tested_on": "MGC-803", "test": "Induction of apoptosis in human MGC-803 cells assessed as viable cells at 2.5 uM measured after 24 hrs by Annexin-V/propidium iodide staining-based flow cytometric analysis (Rvb =92.2 %)", "settings": "MGC-803, 24 h"}, "Calf thymus DNA": {"tested_on": "Calf thymus DNA", "test": "Binding affinity to calf thymus DNA assessed as quenching in emission band measured at 0.5:1 to 5:1 compound to EB ratio by ethidium bromide competitive displacement assay", "settings": "Bos taurus", "procedure,_shortened": "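Competitive displacement using EB (10 µM) with ct-DNA (20 µM) in Tris-HCl, pH 7.4, 25 °C. Compound added stepwise from 10 to 100 µM; 5 min equilibration after each addition, then fluorescence emission recorded (slits 5 nm). Quenching constant from the Stern–Volmer equation.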"}, "MGC-803 [12]": {"tested_on": "MGC-803", "test": "Induction of apoptosis in human MGC-803 cells assessed as decrease in Bcl-2 expression at 0.5 to 2.5 uM measured after 24 hrs by Western blot analysis", "assay_type": "functional, cell-based", "settings": "dose 0.5-2.5 µM", "procedure,_shortened": "as §4"}, "PC-3": {"tested_on": "PC-3", "test": "Cytotoxicity against human PC-3 cells assessed as reduction in cell viability preincubated for 48 hrs and measured after 4 hrs by MTT assay", "assay_type": "functional, cell-based"}, "MGC-803 [13]": {"tested_on": "MGC-803", "test": "Cell cycle arrest in human MGC-803 cells assessed as accumulation at S phase at 0.25 uM after 48 hrs by propidium iodide staining-based flow cytometric analysis (reference value: 45.1 %)", "assay_type": "functional"}, "MGC-803 [14]": {"tested_on": "MGC-803", "test": "Induction of apoptosis in human MGC-803 cells assessed as increase in MDM2 protein expression upto 2.5 uM incubated for 24 hrs by Western blot analysis", "assay_type": "functional, cell-based", "settings": "dose microM <=2.5, time 24.0 hrs", "procedure,_shortened": "as §3"}, "MGC-803 [15]": {"tested_on": "MGC-803", "test": "Induction of apoptosis in human MGC-803 cells assessed as increase in nuclear chromatin condensation at 0.5 to 2.5 uM incubated for 24 hrs by Hoechst 33258 staining based analysis", "assay_type": "functional, cell-based", "settings": "dose 0.5-2.5 µM", "procedure,_shortened": "as §2"}, "MGC-803 [16]": {"tested_on": "MGC-803", "test": "Induction of apoptosis in human MGC-803 cells assessed as late apoptotic cells at 0.5 uM measured after 24 hrs by Annexin-V/propidium iodide staining-based flow cytometric analysis (Rvb =0.93%)"}}, "note": "pIC50: −log10 of the molar value. Calls of active or inactive are those of the source. No cut-off for these calls is given here."}
{"smiles": "NCCCCNc1nc(/C=C/c2ccc([N+](=O)[O-])cc2)nc2ccccc12", "values": [{"measurement": "pIC50", "setting": "DU-145", "value": 5.38}, {"measurement": "inhibition in vivo at 20 mg/kg", "setting": "MGC-803 [1]", "value": 61.8, "unit": "%"}, {"measurement": "Activity", "setting": "Mus musculus", "value": "Non-Toxic"}, {"measurement": "Activity", "setting": "MGC-803 [2]", "value": 46.45, "unit": "%"}, {"measurement": "Activity", "setting": "MGC-803 [3]", "value": 57.35, "unit": "%"}, {"measurement": "Activity", "setting": "MGC-803 [4]", "value": "Active"}, {"measurement": "Activity", "setting": "MGC-803 [5]", "value": "Active"}, {"measurement": "viability at 0.5 µM", "setting": "MGC-803 [6]", "value": 71, "unit": "%"}, {"measurement": "Activity", "setting": "MGC-803 [7]", "value": "inactive"}, {"measurement": "Activity", "setting": "MGC-803 [8]", "value": "Active"}, {"measurement": "pIC50", "setting": "L02", "value": 5.13}, {"measurement": "Activity", "setting": "MGC-803 [9]", "value": "Active"}, {"measurement": "Activity", "setting": "MGC-803 [10]", "value": 28, "unit": "%"}, {"measurement": "viability at 2.5 µM", "setting": "MGC-803 [11]", "value": 14.8, "unit": "%"}, {"measurement": "Activity", "setting": "Calf thymus DNA", "value": "Active"}, {"measurement": "Activity", "setting": "MGC-803 [12]", "value": "Active"}, {"measurement": "pIC50", "setting": "PC-3", "value": 5.34}, {"measurement": "Activity", "setting": "MGC-803 [13]", "value": 36.91, "unit": "%"}, {"measurement": "Activity", "setting": "MGC-803 [14]", "value": "Active"}, {"measurement": "Activity", "setting": "MGC-803 [15]", "value": "Active"}, {"measurement": "Activity", "setting": "MGC-803 [16]", "value": 6.91, "unit": "%"}]}
